Source: ChEMBL document CHEMBL5346861, “Designing quinoline-isoniazid hybrids as potent anti-tubercular agents inhibiting mycolic acid biosynthesis” (Eur J Med Chem, 2022)
In brackets after ≈: the same amount, converted by molar mass. Activity calls are given as the source filed them. No cut-off for these calls is given here.

Columns and labels:
[1] = system: Mycobacterium tuberculosis; test: Antimycobacterial activity against Mycobacterium tuberculosis mc2 6230 assessed as inhibition of bacterial growth measured after 7 days by broth dilution method; assay type: functional; details: mc2 6230, 168 h, time 7 day
Summary of the method: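 Pantothenate auxotroph carrying empty pMV261. 2-fold serial dilutions, 37 °C, no agitation, 7 days. MIC99 is the lowest concentration with no turbidity change. DMSO vehicle control.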

[2] = system: Mycobacterium tuberculosis; test: Antimycobacterial activity against Mycobacterium tuberculosis mc2 6230 assessed as reduction in log10 CFU at 5 times of MIC measured after 3 days by time-killing kinetics assay; assay type: functional; details: time 3 day
Summary of the method: (§1)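 Exposed to 1x, 5x or 20x MIC at 37 °C for up to 6 days. Serial dilutions plated on 7H10/OADC/pantothenate and colonies counted after 3 weeks. Mean of four independent experiments in technical triplicate, with SD. DMSO negative control.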

[3] = Cytotoxicity against human THP-1 cells assessed as reduction in cell viability measured after 24 hrs by resazurin staining based analysis; assay type: toxicity
Summary of the method: (§2)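 THP-1 monocytes differentiated with 20 ng/mL PMA for 48 hrs at 1×10^5 cells/well. Compounds added by serial dilution from 100 µg/mL for 24 or 72 hrs at 37 °C and 5% CO₂. Resazurin 10% for 4 hrs, fluorescence at ex 540/em 590 nm. Mean of three independent experiments in triplicate. INH and RFB reference drugs.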

Mycobacterium marinum = test: Antimycobacterial activity against Mycobacterium marinum M strain assessed as inhibition of bacterial growth measured after 6 days by broth dilution method; assay type: functional; details: 144 h, time 6 day
Summary of the method: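 MIC99 by 2-fold serial broth dilution in 7H9 with 10% OADC and 0.025% tyloxapol. Inoculum 5.10⁶ CFU/mL. Incubated without agitation at 30 °C, scored for no turbidity change after 6 days. DMSO vehicle control.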

[4] = system: Mycobacterium tuberculosis; test: Antimycobacterial activity against Mycobacterium tuberculosis mc2 6230 assessed as inhibition of bacterial growth at 1 ug/ml measured after 7 days by broth dilution method; assay type: functional, organism-based; details: dose 1.0 µg/ml, time 7.0 day
[5] = Cytotoxicity against human THP-1 cells assessed as reduction in cell viability measured after 72 hrs by resazurin staining based analysis; assay type: toxicity; summary of the method: as §2
[6] = system: Mycobacteroides abscessus; test: Antimycobacterial activity against Mycobacterium abscessus CIP104536 smooth variant assessed as inhibition of bacterial growth measured after 4 days by broth dilution method; assay type: functional; details: CIP104536, 96 h, time 4 day
Summary of the method: (§3)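 MIC99 by CLSI broth 2-fold serial dilution in CaMHB. Inoculum 5.10⁶ CFU/mL. Incubated at 30 °C and read by turbidity after 4 days. DMSO vehicle control, INH reference.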

[7] = system: Mycobacterium tuberculosis; test: Antimycobacterial activity against Mycobacterium tuberculosis mc2 6230 assessed as reduction in log10 CFU at 20 times of MIC measured after 6 days by time-killing kinetics assay; assay type: functional; details: time 6 day; summary of the method: as §1
[8] = system: Mycobacterium tuberculosis; test: Antimycobacterial activity against Mycobacterium tuberculosis mc2 6230 assessed as reduction in log10 CFU at 1 time of MIC measured after 6 days by time-killing kinetics assay; assay type: functional, organism-based; details: time 6.0 day; summary of the method: as §1
Vero = test: Cytotoxicity against African green monkey Vero cells assessed as reduction in cell viability measured after 24 hrs by resazurin staining based analysis; assay type: toxicity; details: chlorocebus sabaeus
Summary of the method: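 Vero cells in RPMI 1640 with 10% FCS, 2×10^4 cells/well, adhered overnight at 37 °C and 5% CO₂. Compounds added at 100 to 0.78 µg/mL for 24 hrs. 10% resazurin added for 4 hrs, fluorescence read at ex 540/em 590 nm.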

[9] = system: Mycobacteroides abscessus; test: Antimycobacterial activity against Mycobacterium abscessus CIP104536 rough variant assessed as inhibition of bacterial growth measured after 4 days by broth dilution method; assay type: functional; details: CIP104536, 96 h, time 4 day; summary of the method: as §3
[10] = Selectivity index, […] Mycobacterium abscessus CIP104536 rough variant to CC50 for cytotoxicity against human THP-1 cells; assay type: toxicity, cell-based; details: read-out: Selectivity Index
[11] = Selectivity index, […] Mycobacterium tuberculosis H37Rv to CC50 for cytotoxicity against human THP-1 cells; assay type: toxicity, cell-based; details: read-out: Selectivity Index
[12] = Selectivity index, […] Mycobacterium marinum M strain to CC50 for cytotoxicity against human THP-1 cells; assay type: toxicity, cell-based; details: read-out: Selectivity Index
[13] = Selectivity index, […] Mycobacterium abscessus CIP104536 smooth variant to CC50 for cytotoxicity against human THP-1 cells; assay type: toxicity, cell-based; details: read-out: Selectivity Index
[14] = system: Mycobacterium tuberculosis; test: Inhibition of mycolic acid biosynthesis in Mycobacterium tuberculosis mc2 6230 assessed as decrease in keto-mycolic acid at 1.25 ug/ml incubated for 15 mins followed by 14C-labeled acetate addition measured after 7 hrs by TLC analysis; assay type: functional, organism-based; details: dose 1.25 µg/ml, time 435.0 min
[15] = system: Mycobacterium tuberculosis; test: Inhibition of mycolic acid biosynthesis in Mycobacterium tuberculosis mc2 6230 assessed as decrease in alpha-mycolic acid at 1.25 ug/ml incubated for 15 mins followed by 14C-labeled acetate addition measured after 7 hrs by TLC analysis; assay type: functional, organism-based; details: dose 1.25 µg/ml, time 435.0 min
[16] = system: Mycobacterium tuberculosis; test: Inhibition of mycolic acid biosynthesis in Mycobacterium tuberculosis mc2 6230 assessed as decrease in methoxy-mycolic acid at 1.25 ug/ml incubated for 15 mins followed by 14C-labeled acetate addition measured after 7 hrs by TLC analysis; assay type: functional, organism-based; details: dose 1.25 µg/ml, time 435.0 min
[17] = system: Mycobacterium tuberculosis; test: Inhibition of mycolic acid biosynthesis in Mycobacterium tuberculosis mc2 6230 assessed as decrease in alpha-mycolic acid incubated for 15 mins followed by 14C-labeled acetate addition measured after 7 hrs by TLC analysis; assay type: functional, organism-based; details: time 435.0 min
[18] = system: Mycobacterium tuberculosis; test: Inhibition of mycolic acid biosynthesis in Mycobacterium tuberculosis mc2 6230 assessed as decrease in methoxy-mycolic acid incubated for 15 mins followed by 14C-labeled acetate addition measured after 7 hrs by TLC analysis; assay type: functional, organism-based; details: time 435.0 min
[19] = system: Mycobacterium tuberculosis; test: Inhibition of fatty acid methyl esters production in Mycobacterium tuberculosis mc2 6230 incubated for 15 mins followed by 14C-labeled acetate addition measured after 7 hrs by TLC analysis; assay type: functional; details: time 435.0 min
[20] = system: Mycobacterium tuberculosis; test: Inhibition of mycolic acid biosynthesis in Mycobacterium tuberculosis mc2 6230 assessed as decrease in keto-mycolic acid incubated for 15 mins followed by 14C-labeled acetate addition measured after 7 hrs by TLC analysis; assay type: functional, organism-based; details: time 435.0 min

COc1cc(C=O)ccc1OCc1cn(CCCNc2ccnc3cc(Cl)ccc23)nn1
MIC [1]: > 200 µg/mL

COc1cc(C=O)ccc1OCc1cn(CCNc2ccnc3cc(Cl)ccc23)nn1
MIC [1]: > 200 µg/mL

COc1cc(/C=N/NC(=O)c2cnccn2)ccc1OCc1cn(-c2ccnc3cc(Cl)ccc23)nn1
MIC [1]: > 200 µg/mL

COc1cc(/C=N/NC(=O)c2ccncc2)ccc1OCc1cn(CCNc2ccnc3cc(Cl)ccc23)nn1
MIC [1]: 0.5 µg/mL (≈ 0.898 µM) | Activity [2]: 2 log10CFU/ml | CC50 at 24 h [3]: > 100 µg/mL | MIC (Mycobacterium marinum): > 200 µg/mL | Activity [4]: Active | CC50 at 72 h [5]: 73 µg/mL (≈ 131 µM) | MIC [6]: > 200 µg/mL | Activity [7]: ~3 log10CFU/ml | Activity [8]: Active | Activity (Vero): Non-Toxic | MIC [9]: > 200 µg/mL

O=C(N/N=C/c1ccccc1-n1cc(CN2CCN(c3ccnc4cc(Cl)ccc34)CC2)nn1)c1cnccn1
MIC [1]: > 200 µg/mL

O=C(N/N=C/c1ccc(OCc2cn(CCNc3ccnc4cc(Cl)ccc34)nn2)cc1)c1ccncc1
MIC [1]: 0.5 µg/mL (≈ 0.949 µM) | Activity [2]: 2 log10CFU/ml | CC50 at 24 h [3]: > 100 µg/mL | MIC (Mycobacterium marinum): 200 µg/mL (≈ 380 µM) | Activity [4]: Active | CC50 at 72 h [5]: 34 µg/mL (≈ 64.5 µM) | MIC [6]: > 200 µg/mL | Activity [7]: ~3 log10CFU/ml | Activity [8]: Active | Activity (Vero): Non-Toxic | MIC [9]: > 200 µg/mL

O=Cc1ccc(OCc2cn(CCCNc3ccnc4cc(Cl)ccc34)nn2)cc1
MIC [1]: 50 µg/mL (≈ 119 µM) | MIC (Mycobacterium marinum): 200 µg/mL (≈ 474 µM) | MIC [6]: > 200 µg/mL | MIC [9]: > 200 µg/mL

O=Cc1ccc(OCc2cn(-c3ccnc4cc(Cl)ccc34)nn2)cc1
MIC [1]: > 200 µg/mL

O=C(N/N=C/c1ccc(OCc2cn(-c3ccnc4cc(Cl)ccc34)nn2)cc1)c1cnccn1
MIC [1]: > 200 µg/mL

COc1cc(/C=N/NC(=O)c2cccnc2)ccc1OCc1cn(CCNc2ccnc3cc(Cl)ccc23)nn1
MIC [1]: > 200 µg/mL

O=C(N/N=C/c1ccc(OCc2cn(-c3ccnc4cc(Cl)ccc34)nn2)cc1)c1ccncc1
MIC [1]: 0.25 µg/mL (≈ 0.517 µM) | Activity [2]: 2 log10CFU/ml | CC50 at 24 h [3]: > 100 µg/mL | MIC (Mycobacterium marinum): > 200 µg/mL | selectivity ratio [10]: > 200 | Activity [4]: Active | CC50 at 72 h [5]: > 100 µg/mL | selectivity ratio [11]: > 200 | MIC [6]: > 200 µg/mL | selectivity ratio [12]: > 200 | Activity [7]: ~3 log10CFU/ml | Activity [8]: Active | Activity (Vero): Non-Toxic | MIC [9]: > 200 µg/mL | selectivity ratio [13]: > 200

O=Cc1ccccc1-n1cc(CN2CCN(c3ccnc4cc(Cl)ccc34)CC2)nn1
MIC [1]: 100 µg/mL (≈ 231 µM) | MIC (Mycobacterium marinum): > 200 µg/mL | MIC [6]: > 200 µg/mL | MIC [9]: > 200 µg/mL

O=C(N/N=C/c1ccc(OCc2cn(CCCNc3ccnc4cc(Cl)ccc34)nn2)cc1)c1cccnc1
MIC [1]: > 200 µg/mL

O=C(N/N=C/c1ccc(OCc2cn(CCNc3ccnc4cc(Cl)ccc34)nn2)cc1)c1cccnc1
MIC [1]: > 200 µg/mL

O=C(N/N=C/c1ccc(OCc2cn(-c3ccnc4cc(Cl)ccc34)nn2)cc1)c1cccnc1
MIC [1]: > 200 µg/mL

O=C(N/N=C/c1ccccc1-n1cc(CN2CCN(c3ccnc4cc(Cl)ccc34)CC2)nn1)c1ccncc1
MIC [1]: 0.25 µg/mL (≈ 0.453 µM) | inhibition [14]: Active | Activity [2]: 2 log10CFU/ml | inhibition [15]: Active | CC50 at 24 h [3]: 13 µg/mL (≈ 23.5 µM) | MIC (Mycobacterium marinum): 50 µg/mL (≈ 90.6 µM) | Activity [4]: Active | inhibition [16]: Active | CC50 at 72 h [5]: 18 µg/mL (≈ 32.6 µM) | MIC [6]: > 200 µg/mL | inhibition [17]: Dose-Dependent Effect | Activity [7]: ~3 log10CFU/ml | Activity [8]: Active | inhibition [18]: Dose-Dependent Effect | inhibition [19]: inactive | inhibition [20]: Dose-Dependent Effect | MIC [9]: > 200 µg/mL
